{"source": "paper PMC5615838", "about": "(Toxicology Reports, 2016)", "key": {"[1]": {"test": "proof of exposure in 28-day study, plasma concentrations", "assay_type": "in vivo, rat", "details": "for concentration at 29 day: Crl:CD(SD) (Sprague-Dawley), rat, plasma (peripheral blood), oral; for Hepatic Portal Vein Blood Mean Conc. / Hepatic Portal Vein Blood Mean Conc. Ratio: necropsy", "how_it_was_run": "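In the 28-day dietary study (10, 30, 100 mg/kg bw/day), plasma test compound measured in peripheral blood taken at 06:00 h GMT on Day 29. Hepatic portal vein blood was sampled from the same animals at necropsy.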"}, "CYP2C19": {"molecular_target": "CYP2C19 (Homo sapiens, UniProt P33261)", "sequence (P33261 whole entry)": "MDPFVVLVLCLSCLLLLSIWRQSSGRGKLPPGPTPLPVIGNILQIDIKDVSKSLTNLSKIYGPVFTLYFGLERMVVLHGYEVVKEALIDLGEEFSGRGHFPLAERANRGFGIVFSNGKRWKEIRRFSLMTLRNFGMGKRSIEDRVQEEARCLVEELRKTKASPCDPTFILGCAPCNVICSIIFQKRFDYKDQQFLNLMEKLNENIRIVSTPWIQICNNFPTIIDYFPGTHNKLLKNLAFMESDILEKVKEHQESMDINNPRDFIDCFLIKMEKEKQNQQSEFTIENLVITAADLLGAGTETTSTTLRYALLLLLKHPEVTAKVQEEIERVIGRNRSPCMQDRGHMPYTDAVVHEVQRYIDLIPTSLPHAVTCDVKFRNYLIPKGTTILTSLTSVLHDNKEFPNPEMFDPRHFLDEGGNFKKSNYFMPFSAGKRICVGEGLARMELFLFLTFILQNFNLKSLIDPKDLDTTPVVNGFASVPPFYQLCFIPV", "test": "CYP inhibition, LC–MS/MS assay in human liver microsomes", "assay_type": "in vitro ADME", "details": "pooled human liver microsomes, probe S-mephenytoin", "how_it_was_run": "(§1)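 Follow-up CYP panel in pooled human liver microsomes with CYP-specific probe substrates; CYP-specific metabolites quantified by LC-MS/MS. Test compound at 10 μM. Percent inhibition reported.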"}, "CYP2C9 [2]": {"molecular_target": "T1, CYP2C9 (Homo sapiens, UniProt P11712)", "T1 sequence (P11712 whole entry)": "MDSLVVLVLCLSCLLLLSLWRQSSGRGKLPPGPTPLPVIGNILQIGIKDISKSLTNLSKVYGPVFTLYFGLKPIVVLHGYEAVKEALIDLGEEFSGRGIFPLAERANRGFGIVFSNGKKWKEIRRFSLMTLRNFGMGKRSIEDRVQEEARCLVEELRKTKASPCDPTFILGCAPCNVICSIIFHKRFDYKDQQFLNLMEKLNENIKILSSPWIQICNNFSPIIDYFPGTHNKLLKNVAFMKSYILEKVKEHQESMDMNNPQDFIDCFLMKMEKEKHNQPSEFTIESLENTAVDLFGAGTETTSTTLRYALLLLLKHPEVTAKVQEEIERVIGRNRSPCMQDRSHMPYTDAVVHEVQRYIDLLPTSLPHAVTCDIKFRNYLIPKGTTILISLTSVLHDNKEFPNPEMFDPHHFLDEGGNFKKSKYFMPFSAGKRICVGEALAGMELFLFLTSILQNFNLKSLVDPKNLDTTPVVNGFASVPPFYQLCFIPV", "test": "CYP inhibition, LC–MS/MS assay in human liver microsomes", "assay_type": "in vitro ADME", "details": "pooled human liver microsomes, probe tolbutamide", "how_it_was_run": "as §1"}, "[3]": {"test": "28-day subacute toxicity study, diet", "assay_type": "in vivo, rat", "details": "28 days", "how_it_was_run": "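Diet admix given for 28 consecutive days to Crl:CD(SD) rats, 10/sex/group, at 10, 30 or 100 mg/kg bw/day. H&E-stained paraffin sections of tissues examined microscopically for all control and high-dose (100 mg/kg bw/day) animals.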"}, "CYP2D6": {"molecular_target": "CYP2D6 (Homo sapiens, UniProt P10635)", "sequence (P10635 whole entry)": "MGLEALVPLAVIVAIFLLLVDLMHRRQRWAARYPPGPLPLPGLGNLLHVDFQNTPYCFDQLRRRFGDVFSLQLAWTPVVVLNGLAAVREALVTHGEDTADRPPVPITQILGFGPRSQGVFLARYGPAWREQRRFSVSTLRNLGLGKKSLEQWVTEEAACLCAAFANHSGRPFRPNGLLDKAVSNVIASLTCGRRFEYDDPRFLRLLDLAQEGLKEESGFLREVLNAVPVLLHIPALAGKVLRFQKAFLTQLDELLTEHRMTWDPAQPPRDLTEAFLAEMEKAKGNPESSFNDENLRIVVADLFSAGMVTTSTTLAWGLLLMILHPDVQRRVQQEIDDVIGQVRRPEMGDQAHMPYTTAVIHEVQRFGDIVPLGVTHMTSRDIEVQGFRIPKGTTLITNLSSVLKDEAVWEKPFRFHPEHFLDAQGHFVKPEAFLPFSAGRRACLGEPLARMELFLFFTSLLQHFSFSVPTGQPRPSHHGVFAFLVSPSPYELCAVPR", "test": "CYP inhibition, LC–MS/MS assay in human liver microsomes", "assay_type": "in vitro ADME", "details": "pooled human liver microsomes, probe bufuralol", "how_it_was_run": "as §1"}, "CYP2C9 [4]": {"molecular_target": "T1, CYP2C9", "assay_type": "in vitro ADME", "how_it_was_run": "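Pooled human liver microsomes preincubated with test compound for 30 min, with and without an NADPH-generating system, then incubated with diclofenac as the CYP2C9 marker substrate. IC50 derived.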"}, "[5]": {"tested_on": "S. typhimurium strains TA98, TA100, TA1535, TA1537 and E. coli strain WP2 uvrA", "test": "bacterial reverse mutation test", "assay_type": "cell-based, Salmonella typhimurium, Escherichia coli", "details": "50–5000 μg/plate, plate incorporation and pre-incubation, ±S9"}, "[6]": {"test": "JECFA SPET dietary exposure estimate", "set-up": "species or system human", "details": "28- and 90-day toxicology studies"}, "[7]": {"molecular_target": "human bitter receptor hTAS2R8", "details": "antagonist; cited from earlier work"}, "hERG": {"molecular_target": "hERG (Homo sapiens, UniProt Q12809)", "sequence (Q12809 whole entry)": "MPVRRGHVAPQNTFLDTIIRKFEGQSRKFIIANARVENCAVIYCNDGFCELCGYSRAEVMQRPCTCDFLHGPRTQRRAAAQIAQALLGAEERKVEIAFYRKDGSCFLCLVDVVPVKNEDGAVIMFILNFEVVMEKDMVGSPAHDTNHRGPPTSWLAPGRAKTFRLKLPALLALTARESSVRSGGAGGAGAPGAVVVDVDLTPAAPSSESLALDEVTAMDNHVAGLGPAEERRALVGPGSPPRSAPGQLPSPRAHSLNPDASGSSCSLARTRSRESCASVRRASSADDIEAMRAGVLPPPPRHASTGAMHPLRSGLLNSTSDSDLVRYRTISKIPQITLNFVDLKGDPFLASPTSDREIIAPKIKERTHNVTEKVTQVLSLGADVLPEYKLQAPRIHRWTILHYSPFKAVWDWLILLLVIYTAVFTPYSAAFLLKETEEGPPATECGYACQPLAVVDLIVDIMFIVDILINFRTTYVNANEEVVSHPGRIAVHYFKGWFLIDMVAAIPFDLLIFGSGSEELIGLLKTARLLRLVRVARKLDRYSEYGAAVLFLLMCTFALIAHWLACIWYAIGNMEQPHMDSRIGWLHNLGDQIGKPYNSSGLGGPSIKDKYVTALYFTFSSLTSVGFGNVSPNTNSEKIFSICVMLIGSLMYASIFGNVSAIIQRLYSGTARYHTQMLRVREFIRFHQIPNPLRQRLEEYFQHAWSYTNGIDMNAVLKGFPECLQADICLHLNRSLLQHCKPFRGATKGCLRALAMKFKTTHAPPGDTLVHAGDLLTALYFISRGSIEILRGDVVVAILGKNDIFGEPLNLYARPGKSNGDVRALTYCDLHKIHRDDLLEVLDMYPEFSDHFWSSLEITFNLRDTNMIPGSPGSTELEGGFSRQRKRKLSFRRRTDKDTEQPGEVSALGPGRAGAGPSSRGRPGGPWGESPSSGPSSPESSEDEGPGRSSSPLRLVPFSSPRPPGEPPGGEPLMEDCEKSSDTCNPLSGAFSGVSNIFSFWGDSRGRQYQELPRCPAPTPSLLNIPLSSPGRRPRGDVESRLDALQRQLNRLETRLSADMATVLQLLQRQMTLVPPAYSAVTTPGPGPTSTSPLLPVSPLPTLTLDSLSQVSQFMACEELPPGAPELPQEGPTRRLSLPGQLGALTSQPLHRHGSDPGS", "test": "hERG electrophysiology", "assay_type": "cell-based"}, "[8]": {"test": "in vivo metabolism after single oral dose, plasma", "set-up": "species or system rat", "details": "S7958 30 mg/kg bw oral"}, "[9]": {"tested_on": "GPCRs, ion channels, nuclear receptors, transporters", "test": "lead profiling receptor screen", "assay_type": "binding", "details": "10 μM"}, "CYP3A4": {"molecular_target": "CYP3A4 (Homo sapiens, UniProt P08684)", "sequence (P08684 whole entry)": "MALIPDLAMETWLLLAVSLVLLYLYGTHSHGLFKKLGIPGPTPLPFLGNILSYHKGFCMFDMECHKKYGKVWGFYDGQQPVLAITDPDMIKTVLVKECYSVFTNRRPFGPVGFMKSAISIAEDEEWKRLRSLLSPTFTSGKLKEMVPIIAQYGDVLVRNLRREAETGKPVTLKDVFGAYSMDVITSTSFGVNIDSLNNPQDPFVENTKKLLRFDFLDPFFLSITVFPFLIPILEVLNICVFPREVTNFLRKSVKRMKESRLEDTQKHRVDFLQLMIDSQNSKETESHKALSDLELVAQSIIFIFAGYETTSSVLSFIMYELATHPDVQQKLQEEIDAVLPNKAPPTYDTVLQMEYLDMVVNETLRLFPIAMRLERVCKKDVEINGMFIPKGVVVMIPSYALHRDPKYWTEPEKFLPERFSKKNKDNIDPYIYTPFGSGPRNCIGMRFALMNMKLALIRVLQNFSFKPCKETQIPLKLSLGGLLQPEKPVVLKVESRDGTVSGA", "test": "CYP inhibition, LC–MS/MS assay in human liver microsomes", "assay_type": "in vitro ADME", "details": "pooled human liver microsomes, probe midazolam", "how_it_was_run": "as §1"}, "CYP1A2": {"molecular_target": "T2, CYP1A2 (Homo sapiens, UniProt P05177)", "T2 sequence (P05177 1-516)": "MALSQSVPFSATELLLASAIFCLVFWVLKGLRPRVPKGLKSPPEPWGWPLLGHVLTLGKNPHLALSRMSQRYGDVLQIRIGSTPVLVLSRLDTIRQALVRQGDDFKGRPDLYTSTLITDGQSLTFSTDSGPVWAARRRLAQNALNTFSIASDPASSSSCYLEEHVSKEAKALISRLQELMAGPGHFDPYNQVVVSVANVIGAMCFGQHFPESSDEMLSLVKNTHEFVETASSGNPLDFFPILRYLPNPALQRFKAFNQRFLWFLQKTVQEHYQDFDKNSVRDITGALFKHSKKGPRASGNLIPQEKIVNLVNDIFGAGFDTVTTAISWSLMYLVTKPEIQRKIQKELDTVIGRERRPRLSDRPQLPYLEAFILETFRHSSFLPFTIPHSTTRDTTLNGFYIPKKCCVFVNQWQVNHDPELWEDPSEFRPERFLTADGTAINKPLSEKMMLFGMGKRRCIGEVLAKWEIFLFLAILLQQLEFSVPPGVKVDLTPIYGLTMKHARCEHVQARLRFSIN", "test": "CYP inhibition, LC–MS/MS assay in human liver microsomes", "assay_type": "in vitro ADME", "details": "pooled human liver microsomes, probe ethoxyresorufin", "how_it_was_run": "as §1"}}, "data": [{"smiles": "Cc1noc(C)c1Cn1cc(N2C(=O)N(Cc3cccc(O)c3)C(C)(C)C2=O)cn1", "note": "[S7958, 3-(1-((3,5-dimethylisoxazol-4-yl)methyl)-1H-pyrazol-4-yl)-1-(3-hydroxybenzyl)-5,5-dimethylimidazolidine-2,4-dione]", "values": [{"measurement": "Peripheral Blood Mean Conc. Ratio", "setting": "[1]; Day 29, 10 mg/kg bw/day, F", "value": 1}, {"measurement": "Peripheral Blood Mean Conc. Ratio", "setting": "[1]; Day 29, 10 mg/kg bw/day, M", "value": 1}, {"measurement": "Peripheral Blood Mean Conc. Ratio", "setting": "[1]; Day 29, 30 mg/kg bw/day, F", "value": 3.6}, {"measurement": "Peripheral Blood Mean Conc. Ratio", "setting": "[1]; Day 29, 30 mg/kg bw/day, M", "value": 4.1}, {"measurement": "Peripheral Blood Mean Conc. Ratio", "setting": "[1]; Day 29, 100 mg/kg bw/day, F", "value": 7.4}, {"measurement": "Peripheral Blood Mean Conc. Ratio", "setting": "[1]; Day 29, 100 mg/kg bw/day, M", "value": 41.5}, {"measurement": "concentration at 29 day", "setting": "[1]; female, 10 mg/kg bw/day", "value": 18.4, "unit": "ng/mL"}, {"measurement": "concentration at 29 day", "setting": "[1]; female, 30 mg/kg bw/day", "value": 66.7, "unit": "ng/mL"}, {"measurement": "concentration at 29 day", "setting": "[1]; female, 100 mg/kg bw/day", "value": 136, "unit": "ng/mL"}, {"measurement": "concentration at 29 day", "setting": "[1]; male, 10 mg/kg bw/day", "value": 0.441, "unit": "ng/mL"}, {"measurement": "concentration at 29 day", "setting": "[1]; male, 30 mg/kg bw/day", "value": 1.79, "unit": "ng/mL"}, {"measurement": "concentration at 29 day", "setting": "[1]; male, 100 mg/kg bw/day", "value": 18.3, "unit": "ng/mL"}, {"measurement": "Hepatic Portal Vein Blood Mean Conc.", "setting": "[1]; 10 mg/kg bw/day, F", "value": 19.4, "unit": "ng/mL"}, {"measurement": "Hepatic Portal Vein Blood Mean Conc. Ratio", "setting": "[1]; 10 mg/kg bw/day, F", "value": 1}, {"measurement": "Hepatic Portal Vein Blood Mean Conc.", "setting": "[1]; 10 mg/kg bw/day, M", "value": 24.4, "unit": "ng/mL"}, {"measurement": "Hepatic Portal Vein Blood Mean Conc. Ratio", "setting": "[1]; 10 mg/kg bw/day, M", "value": 1}, {"measurement": "Hepatic Portal Vein Blood Mean Conc.", "setting": "[1]; 30 mg/kg bw/day, F", "value": 85.0, "unit": "ng/mL"}, {"measurement": "Hepatic Portal Vein Blood Mean Conc. Ratio", "setting": "[1]; 30 mg/kg bw/day, F", "value": 4.4}, {"measurement": "Hepatic Portal Vein Blood Mean Conc.", "setting": "[1]; 30 mg/kg bw/day, M", "value": 68.2, "unit": "ng/mL"}, {"measurement": "Hepatic Portal Vein Blood Mean Conc. Ratio", "setting": "[1]; 30 mg/kg bw/day, M", "value": 2.8}, {"measurement": "Hepatic Portal Vein Blood Mean Conc.", "setting": "[1]; 100 mg/kg bw/day, F", "value": 334, "unit": "ng/mL"}, {"measurement": "Hepatic Portal Vein Blood Mean Conc. Ratio", "setting": "[1]; 100 mg/kg bw/day, F", "value": 17.2}, {"measurement": "Hepatic Portal Vein Blood Mean Conc.", "setting": "[1]; 100 mg/kg bw/day, M", "value": 345, "unit": "ng/mL"}, {"measurement": "Hepatic Portal Vein Blood Mean Conc. Ratio", "setting": "[1]; 100 mg/kg bw/day, M", "value": 14.1}, {"measurement": "inhibition at 10 µM", "setting": "CYP2C19", "value": 17, "unit": "%"}, {"measurement": "inhibition at 10 µM", "setting": "CYP2C9 [2]", "value": 62, "unit": "%"}, {"measurement": "NOAEL", "setting": "[3]; 10, 30, 100 mg/kg bw/day food ad-mix, both sexes", "value": 100, "unit": "mg/kg bw/day"}, {"measurement": "Findings", "setting": "[3]; up to 100 mg/kg bw/day", "value": "No test-article related findings"}, {"measurement": "inhibition at 10 µM", "setting": "CYP2D6", "value": 17, "unit": "%"}, {"measurement": "IC50", "setting": "CYP2C9 [4]", "value": 8.8, "unit": "µM"}, {"measurement": "time- or metabolism-dependent inhibition", "setting": "CYP2C9 [4]; 30 min preincubation ±NADPH", "value": "no evidence of either time- or metabolism-dependent inhibition"}, {"measurement": "Reverse mutation (in vitro), Result", "setting": "[5]", "value": "Negative"}, {"measurement": "NOAEL of 100 mg/kg bw/day as multiple of estimated dietary exposure", "setting": "[6]", "value": 1500, "unit": "times"}, {"measurement": "IC50", "setting": "[7]", "value": 0.073, "unit": "µM"}, {"measurement": "inhibition at 10 µM", "setting": "hERG", "value": "< 10", "unit": "%"}, {"measurement": "maximum concentration in plasma", "setting": "[8]", "value": "5.2 ± 7.1", "unit": "ng/mL"}, {"measurement": "significant responses (≥50% inhibition or stimulation)", "setting": "[9]", "value": "No significant responses"}, {"measurement": "inhibition at 10 µM", "setting": "CYP3A4", "value": 12, "unit": "%"}, {"measurement": "inhibition at 10 µM", "setting": "CYP1A2", "value": 16, "unit": "%"}]}]}
